This is an account of results in paper PMC9868102 (Cell chemical biology, 2023).

Data set [1] concerns clathrin mediated endocytosis / LRP-1 in NRK cells. In words: Inhibition of clathrin/LRP-1 mediated endocytosis of 33mer and α2M in NRK cells. The data set is classed as cell-based, rat. The following applies: for inhibition of large endocytic puncta (33mer + α2M): 12.5 mM MβCD, 20 μM Dyno-4a, 25 μM Pitstop. An outline of the steps:
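Clathrin-endocytosis inhibitors used on NRK cells: MβCD 12.5 mM, Dyno-4a 20 μM, Pitstop 25 μM; Pitstop added 30 min before the other treatments. Then labelled α2M and Cy5-33mer for 1.5 h, HBSS washes, 2% PFA fix, DAPI, confocal for large double-labelled puncta.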

The target of the next data set is T1, human TG2 (Homo sapiens, UniProt P21980).
T1 sequence (P21980 1-687): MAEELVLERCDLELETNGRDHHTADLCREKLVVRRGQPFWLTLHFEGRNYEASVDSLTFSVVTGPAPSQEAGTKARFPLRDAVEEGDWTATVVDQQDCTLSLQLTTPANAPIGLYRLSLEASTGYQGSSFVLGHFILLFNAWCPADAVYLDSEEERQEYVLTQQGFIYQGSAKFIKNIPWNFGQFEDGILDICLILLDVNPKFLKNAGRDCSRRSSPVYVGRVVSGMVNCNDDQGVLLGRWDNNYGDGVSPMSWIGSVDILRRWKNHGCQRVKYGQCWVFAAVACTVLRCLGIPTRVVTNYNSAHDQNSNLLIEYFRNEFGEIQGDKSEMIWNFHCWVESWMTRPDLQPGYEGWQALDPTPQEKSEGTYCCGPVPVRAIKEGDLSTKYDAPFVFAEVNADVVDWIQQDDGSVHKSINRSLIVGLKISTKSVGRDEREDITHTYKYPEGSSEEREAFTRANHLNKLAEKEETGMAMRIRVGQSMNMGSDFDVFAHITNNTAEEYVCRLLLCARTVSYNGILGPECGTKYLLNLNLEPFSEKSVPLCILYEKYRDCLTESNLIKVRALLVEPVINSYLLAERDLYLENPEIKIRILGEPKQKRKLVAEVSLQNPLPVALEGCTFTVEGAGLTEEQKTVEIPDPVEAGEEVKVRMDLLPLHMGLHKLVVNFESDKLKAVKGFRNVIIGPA
In words: TG2 steady-state kinetics of substrates, wild-type TG2 ± α2M and vs pH. Particulars: deamidation of Ac-PQLPF-NH2, pH 4.2-7.2; steady-state; triplicates. The data set is classed as biochemical. An outline of the steps: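 His6-tagged human TG2 from E. coli BL21(DE3) was purified by Ni-NTA and anion exchange, reduced, and desalted into PBS. It was assayed at 1 μM final, ± recombinant human α2M (Expi293F-expressed), with GDH/α-ketoglutarate/NADH coupling in 200 mM MOPS pH 7.2 with 5 mM CaCl2. Substrate was Ac-PQLPF-NH2 unless otherwise specified. Absorbance at 340 nm was followed for 60 min at 25 °C. Steady-state rates came from linear progress-curve slopes; triplicate.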

In the next data set the test system is wild-type MEFs. Kind of data set: Labeling of wild-type MEFs by TG2 activity probes. It is filed as cell-based, mouse. The following applies: TRX added for duration of HB230 treatment. An outline of the steps:
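MEFs were grown in DMEM and seeded on glass-bottom plates for 3 days. TG2-knockout controls were E14.5 MEFs immortalised with SV40 large T. Media were replaced, then probe was added with recombinant human TRX for the whole 3 h treatment. Cells were washed in HBSS, fixed in 2% PFA for 10 min at RT, and stained with DAPI. Imaging was confocal with a 63x oil objective; probe was read on the 647 nm channel.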

Entries after “also recorded” stand apart in the source; their conditions may differ.

As for `O=C(N/N=C/c1cc(O)c(O)cc1O)c1cc2ccccc2cc1O` [Dyno-4a], the “inhibition of large endocytic puncta (33mer + α2M)” value in data set [1] is “strong inhibition of α2M and peptide colocalization as large endocytic puncta; also recorded: abrogate the appearance of large puncta”.

Turning to “TG2: recombinant human transglutaminase 2”, the “pH-dependence of TG2 catalytic activity” value with human TG2 was “preserved upon acidification until at least pH 5”.

Turning to methyl-β-cyclodextrin [MβCD], in data set [1], the “inhibition of large endocytic puncta (33mer + α2M)” value was “strong inhibition of α2M and peptide colocalization as large endocytic puncta; also recorded: abrogate the appearance of large puncta”.

B1: TRX: recombinant human thioredoxin (protein, UniProt P10599 2-105, looked up)
Thioredoxin: VKQIESKTAFQEALDAAGDKLVVVDFSATWCGPCKMIKPFFHSLSEKYSNVIFLEVDVDDCQDVASECEVKCMPTFQFFKKGQKVGEFSGANKEKLEATINELV
As for B1, the “dependence of probe labeling on TRX” value with wild-type MEFs is “strongly dependent”.

B2: RAP: potent endogenous antagonist of α2M binding to LRP-1, receptor associated protein (protein, UniProt P30533 35-357, looked up)
Alpha-2-macroglobulin …: YSREKNQPKPSPKRESGEEFRMEKLNQLWEKAQRLHLPPVRLAELHADLKIQERDELAWKKLKLDGLDEDGEKEARLIRNLNVILAKYGLDGKKDARQVTSNSLSGTQEDGLDDPRLEKLWHKAKTSGKFSGEELDKLWREFLHHKEKVHEYNVLLETLSRTEEIHENVISPSDLSDIKGSVLHSRHTELKEKLRSINQGLDRLRRVSHQGYSTEAEFEEPRVIDLWDLAQSANLTDKELEAFREELKHFEAKIEKHNHYQKQLEIAHEKLRHAESVGDGERVSRSREKHALLEGRTKELGYTVKKHLQDLSGRISRARHNEL
Regarding B2, in data set [1] (RAP prior to Cy5-33mer and α2M), the “inhibition of large 33mer-containing puncta by LRP-1 antagonist” value is “inhibits the formation of large 33mer-containing puncta; also recorded: fully ablated the formation of large puncta”.
